Numbered stars: 1 amine (or outer) side, 2 acyl side, 3 side chain; on linkers, the order of the positions; unused ones are H or OH. Square brackets hold non-standard residues; d marks the D form. Peptide text beside a SMILES is read from it. * marks the point of attachment. Dolaproine = CO[C@@H]([C@@H]1CCCN1)[C@@H](C)C(=O)O; Hexanoyl(6-maleimido) = O=C1C=CC(=O)N1CCCCCC(=O)*; Dil = CC[C@H](C)[C@H](NC)[C@@H](CC(=O)O)OC; PABC = O=C(OCc1ccc(N[*:1])cc1)[*:2]; Cit = NC(=O)NCCC[C@H](N)C(=O)O; NMeV = CN[C@H](C(=O)O)C(C)C; X1 = c1cc(CCN*)c2cnccc2c1; X2 = c1cc(CCN*)c2ccncc2c1; X3 = c1cc2ccc(CCN*)cc2cn1
How the values were obtained:
Assay type in all cases: functional
NCI-H460 = experiment: Growth inhibition of human NCI-H460 cells after 48 hrs by SRB assay; conditions: NCI-H460, 48 h
Procedure, shortened: (§1)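 Cells grown in RPMI1640 with 5% fetal bovine serum, seeded in 96-well plates and incubated 24 h before serial dilutions of compound were added. After a further 48 h, cells were fixed with trichloroacetic acid, stained with sulforhodamine B and read on a plate reader. GI50 (concentration giving 50% reduction in net protein increase) was calculated from optical density data.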

SF-268 = experiment: Growth inhibition of human SF268 cells after 48 hrs by SRB assay; conditions: SF-268, 48 h; procedure, shortened: as §1
KM-20L2 = experiment: Growth inhibition of human KM20L2 cells after 48 hrs by SRB assay; conditions: KM-20L2, 48 h; procedure, shortened: as §1
MCF7 = experiment: Growth inhibition of human MCF7 cells after 48 hrs by SRB assay; conditions: MCF7, 48 h; procedure, shortened: as §1
BXPC-3 = experiment: Growth inhibition of human BxPC3 cells after 48 hrs by SRB assay; conditions: BXPC-3, 48 h; procedure, shortened: as §1
DU-145 = experiment: Growth inhibition of human DU145 cells after 48 hrs by SRB assay; conditions: DU-145, 48 h; procedure, shortened: as §1

Row | GI50 (NCI-H460) | GI50 (MCF7) | GI50 (BXPC-3) | GI50 (DU-145) | Compound | GI50 (SF-268) | GI50 (KM-20L2)
1 | 1.19 nM | – | – | – | CC[C@H](C)[C@@H]([C@@H](CC(=O)N1CCC[C@H]1[C@H](OC)[C@@H](C)C(=O)NCCc1ccc2cccnc2c1)OC)N(C)C(=O)[C@@H](NC(=O)[C@H](C(C)C)N(C)C)C(C)C | 0.03 nM | –
2 | 17.3 nM | 0.279 nM | 7.31 nM | 2.79 nM | CC[C@H](C)[C@@H]([C@@H](CC(=O)N1CCC[C@H]1[C@H](OC)[C@@H](C)C(=O)NCCc1cccc2cnccc12)OC)N(C)C(=O)[C@@H](NC(=O)[C@H](C(C)C)N(C)C)C(C)C | 0.266 nM | 0.385 nM
3 | 9.03 nM | 0.133 nM | 4.25 nM | 0.053 nM | CC[C@H](C)[C@@H]([C@@H](CC(=O)N1CCC[C@H]1[C@H](OC)[C@@H](C)C(=O)NCCc1cccc2ccncc12)OC)N(C)C(=O)[C@@H](NC(=O)[C@H](C(C)C)N(C)C)C(C)C | 0.07 nM | 0.146 nM
4 | 9.3 nM | 0.186 nM | 4.39 nM | 0.033 nM | CC[C@H](C)[C@@H]([C@@H](CC(=O)N1CCC[C@H]1[C@H](OC)[C@@H](C)C(=O)NCCc1ccc2ccncc2c1)OC)N(C)C(=O)[C@@H](NC(=O)[C@H](C(C)C)N(C)C)C(C)C | 0.068 nM | 0.399 nM
5 | 122 nM | 0.271 nM | 40.6 nM | 0.42 nM | CC[C@H](C)[C@@H]([C@@H](CC(=O)N1CCC[C@H]1[C@H](OC)[C@@H](C)C(=O)NCCc1cccc2ccncc12)OC)N(C)C(=O)[C@@H](NC(=O)[C@@H](NC)C(C)C)C(C)C (H-[NMeV]V[Dil][Dolaproine]-X1) | 0.135 nM | 0.542 nM
6 | 42 nM | 0.095 nM | 11 nM | 0.677 nM | CC[C@H](C)[C@@H]([C@@H](CC(=O)N1CCC[C@H]1[C@H](OC)[C@@H](C)C(=O)NCCc1cccc2cnccc12)OC)N(C)C(=O)[C@@H](NC(=O)[C@@H](NC)C(C)C)C(C)C (H-[NMeV]V[Dil][Dolaproine]-X2) | 0.132 nM | 0.271 nM
7 | 54.2 nM | 0.149 nM | 44.7 nM | 0.122 nM | CC[C@H](C)[C@@H]([C@@H](CC(=O)N1CCC[C@H]1[C@H](OC)[C@@H](C)C(=O)NCCc1ccc2ccncc2c1)OC)N(C)C(=O)[C@@H](NC(=O)[C@@H](NC)C(C)C)C(C)C (H-[NMeV]V[Dil][Dolaproine]-X3) | 0.325 nM | 0.569 nM
8 | 2240 nM | 22.4 nM | 524 nM | 23.2 nM | CC[C@H](C)[C@@H]([C@@H](CC(=O)N1CCC[C@H]1[C@H](OC)[C@@H](C)C(=O)NCCc1cccc2ccncc12)OC)N(C)C(=O)[C@@H](NC(=O)[C@H](C(C)C)N(C)C(=O)OCc1ccc(NC(=O)[C@H](CCCNC(N)=O)NC(=O)[C@@H](NC(=O)CCCCCN2C(=O)C=CC2=O)C(C)C)cc1)C(C)C ({Hexanoyl(6-maleimido)}-V[Cit][PABC][NMeV]V[Dil][Dolaproine]-X1) | 16.5 nM | 32.2 nM
9 | 396 nM | 21.7 nM | 307 nM | 26.9 nM | CC[C@H](C)[C@@H]([C@@H](CC(=O)N1CCC[C@H]1[C@H](OC)[C@@H](C)C(=O)NCCc1cccc2cnccc12)OC)N(C)C(=O)[C@@H](NC(=O)[C@H](C(C)C)N(C)C(=O)OCc1ccc(NC(=O)[C@H](CCCNC(N)=O)NC(=O)[C@@H](NC(=O)CCCCCN2C(=O)C=CC2=O)C(C)C)cc1)C(C)C ({Hexanoyl(6-maleimido)}-V[Cit][PABC][NMeV]V[Dil][Dolaproine]-X2) | 9.72 nM | 30.7 nM
10 | 448 nM | 18 nM | 149 nM | 15.7 nM | CC[C@H](C)[C@@H]([C@@H](CC(=O)N1CCC[C@H]1[C@H](OC)[C@@H](C)C(=O)NCCc1ccc2ccncc2c1)OC)N(C)C(=O)[C@@H](NC(=O)[C@H](C(C)C)N(C)C(=O)OCc1ccc(NC(=O)[C@H](CCCNC(N)=O)NC(=O)[C@@H](NC(=O)CCCCCN2C(=O)C=CC2=O)C(C)C)cc1)C(C)C ({Hexanoyl(6-maleimido)}-V[Cit][PABC][NMeV]V[Dil][Dolaproine]-X3) | 9.72 nM | 32.2 nM

Reference: ChEMBL document CHEMBL4138124, “Antineoplastic Agents. 605. Isoquinstatins” (2018)
